The whole screen tested about 320,000 compounds, of which about 310 (0.097%) were called active. The full list was thinned out, with actives kept by preference. Unmarked numbers belong to inactive results.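 How the source made its calls: active means mean replicate activation of at least 60% and every replicate at or above 60%; inconclusive means mean or all-replicate condition met, but not both; inactive means mean below 60% and not all replicates reaching 60%.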
Experiment: activators of SR-BI mediated DiI-HDL uptake, primary screen, ldlA[mSR-BI] CHO cells, DiI fluorescence (AID 504775);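 further: 0% = median plate neutral-control signal and 100% = twice that signal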
Settings: 3 h, at 12.5 µM, hits give high values, 100 = double the neutral-control signal
Outline: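 material = CHO ldlA[mSR-BI] cells | medium = Ham's F12 with 0.5% BSA, HEPES 25 mM, pH 7.4 | reagent = fluorescent DiI-HDL, 10 µg/mL final | compound dosing = single-point compound dose | incubation = 3 h, 37 °C | measured by = bottom-read fluorescence, 550/595 nm | measure = HDL uptake via cellular fluorescence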

For `COc1ccc(C(C(=O)NC2CCCCC2)N(C(=O)c2snc(C(N)=O)c2N)c2ccccc2OC)cc1` (stereo unspecified), which activation is on record?
The activation was 13.6%.

For `COC(=O)Cc1c(-c2[nH]c3ccccc3c2CC(=O)OC)[nH]c2ccccc12`, which activation is on record?
The activation was -37.9%.

Which activation does the source give for `O=c1nc(NO)ccn1C1CCCO1` (stereo unspecified) here?
Its activation is 15.7%.

Which activation does the source give for `O=C(CSC(=S)N1CCOCC1)c1ccccc1` here?
Its activation is -13.4%.

Which activation does the source give for `O=C(NNC(=O)c1ccccc1O)c1ccccc1O` here?
Its activation is -124%.

For `COC1=CC(=O)OC(c2ccc(OC)cc2)C1` (stereo unspecified), which activation is on record?
The activation was 14.1%.

With `CCC(c1nnnn1C1CCCC1)N1CCN(C(=O)c2ccco2)CC1` (stereo unspecified) as the compound, how does the activation read?
Its activation is 3.81%.

Which activation does the source give for `COc1ccc(Br)cc1/C=N/Nc1ccc(S(=O)(=O)Nc2ccccc2C(=O)O)cc1[N+](=O)[O-]` here?
The activation was 16.3%.

Which activation does the source give for `O=[N+]([O-])c1ccc(NS(=O)(=O)c2ccccc2)c(Cl)c1` here?
Its activation is 84.4% (active).

Which activation does the source give for `COC(=O)c1ccc(CNC(=O)Cn2cc(C)c(=O)[nH]c2=O)cc1` here?
The activation was -1.85%.

Which activation does the source give for `COc1ccc(CNC(=O)C[C@H]2C[C@H](C(=O)N3CCOCC3)[C@@]3(CCC4CCCC4)c4[nH]c5ccc(Cl)cc5c4CCN3C2=O)cc1OC` here?
The activation was -30.3%.

Which activation does the source give for `COc1ccc(S(=O)(=O)N2C[C@H]3CON(C)[C@H]3C[C@H]2c2cccc(Br)c2)cc1` here?
Its activation is 7.88%.

With `Nc1ccc2c(c1)C(O)c1ccc(Cl)cc1-2` (stereo unspecified) as the compound, how does the activation read?
Its activation is 14.5%.

With `CCOC(=O)c1c(C)[nH]c(C(=O)OCC(=O)c2ccc(OC)cc2OC)c1C` as the compound, how does the activation read?
Its activation is -45.7%.

Which activation does the source give for `COc1ccc(NC(=O)/C(N=Nc2cccc(S(=O)(=O)Nc3ccc(SC(F)F)cc3)c2)=C(\C)O)cc1` here?
The activation was 19.4%.

With `CN(C(=O)c1cccc(NC(=O)Cc2ccc(NC(=O)C3CCCN(C(=O)C4CCCC4)C3)cc2)c1)C1CCC1` (stereo unspecified) as the compound, how does the activation read?
The activation was -86.9%.

Which activation does the source give for `Cc1cc(OCCCC(=O)Nc2cc(S(=O)(=O)N3CCOCC3)ccc2N2CCOCC2)ccc1Cl` here?
Its activation is -17.2%.

Which activation does the source give for `CC(C)(C)C(=O)Nc1cccc(-c2ccc[nH]2)n1` here?
The activation was 5.41%.

Which activation does the source give for `CN(CCc1ccccc1)C(=O)c1cccc(NC(=O)Cc2cccc(NC(=O)C3CCCN(C(=O)C4CCC4)C3)c2)c1` (stereo unspecified) here?
The activation was -26.9%.

For `COc1cc(/C=C/CNC[C@H]2O[C@@H](n3cnc(C(N)=O)n3)[C@H](O)[C@@H]2O)ccc1O`, which activation is on record?
The activation was 8.13%.

Which activation does the source give for `O=C(O)c1ccc([N+](=O)[O-])cc1Sc1ccsc1` here?
Its activation is -7.71%.

Which activation does the source give for `COC(=O)C1CC2=C(CC(C)(C)CC2=O)N(c2ccccc2)C1=O` (stereo unspecified) here?
Its activation is 15.5%.

Which activation does the source give for `O=c1oc2ccccc2c(=O)c2ccccc12` here?
Its activation is 23.4%.

With `O=C1C(=O)N(c2ccccc2)C(c2ccccc2)C1c1ccccc1` (stereo unspecified) as the compound, how does the activation read?
The activation was -3.47%.

For `CCOC(=O)CCC(NC(=O)c1ccc(CNc2nc3cc(C(F)(F)F)ccc3nc2C(=O)OCC)cc1)C(=O)OCC` (stereo unspecified), which activation is on record?
The activation was -43.7%.

With `O=C1NC(c2ccccc2)Cc2ccncc21` (stereo unspecified) as the compound, how does the activation read?
Its activation is 37.2%.

With `CCOC(=O)c1ccccc1NC(=O)CSc1nc2c(sc(=S)n2CC)c(=O)[nH]1` as the compound, how does the activation read?
The activation was 15.7%.

With `CCN(CC)S(=O)(=O)c1cccc(NC(=O)c2ccc(S(=O)(=O)N3CCCC3)cc2)c1` as the compound, how does the activation read?
Its activation is -41.2%.

For `CSCCC(NC(=O)COc1ccccc1)C(=O)N1CCN(c2cccc(C(F)(F)F)c2)CC1` (stereo unspecified), which activation is on record?
Its activation is -13.3%.

Which activation does the source give for `O=[N+]([O-])c1ccc(N=NNc2ccc([N+](=O)[O-])cc2)cc1` here?
The activation was 5.77%.

With `CN1CCOC1c1ccc(C2OCCN2C)cc1` (stereo unspecified) as the compound, how does the activation read?
Its activation is 6.99%.

With `CC(C)[C@@H](C(=O)OCC(=O)c1ccc2c(c1)NC(=O)CO2)N1C(=O)c2ccccc2C1=O` as the compound, how does the activation read?
The activation was 1.12%.

With `COc1ccc(/C=C/C(=O)OCC(=O)N2CCN(S(=O)(=O)c3ccc(C)cc3C)CC2)cc1OC` as the compound, how does the activation read?
The activation was -71.9%.

With `CCCCNC1(C#N)CCN(Cc2ccccc2)CC1` as the compound, how does the activation read?
Its activation is 2.1%.

With `CCOc1cc(C2C(C(=O)c3ccco3)=C(O)C(=O)N2Cc2ccccc2)ccc1O` (stereo unspecified) as the compound, how does the activation read?
The activation was 21.9%.

Which activation does the source give for `COc1ccc2c(c1)[C@H]1[C@H](CO2)[C@H](c2ccccc2)[C@]2(C)C(=O)Nc3cc(F)c(F)cc3C(=O)N12` here?
The activation was -10.6%.

With `COC1=NC2=NCCN2C(OC)=N1` as the compound, how does the activation read?
Its activation is 7.98%.

With `COc1ccc(CCNC(=O)c2ccc(NC(=O)CC3SC(N4CCCCC4)=NC3=O)cc2)cc1OC` (stereo unspecified) as the compound, how does the activation read?
The activation was -66.6%.

With `O=C(NC(=O)N1CCOCC1)c1ccccc1` as the compound, how does the activation read?
Its activation is 67.4% (active).

For `COc1ccc(NS(=O)(=O)c2ccc(N3CCOCC3)c(NC(=O)/C=C/C(=O)O)c2)cc1`, which activation is on record?
Its activation is 22.2%.

Which activation does the source give for `NS(=O)(=O)c1ccc(CCNC(=O)c2ccc(Cl)c(S(=O)(=O)N3CCCCCC3)c2)cc1` here?
The activation was -32.8%.

With `C/C(=N\Nc1ccc(Cl)nn1)c1ccccc1O` as the compound, how does the activation read?
The activation was 7.73%.

For `Cc1ccc(NC(=O)C(C)OC(=O)C2CC3CCCC(C2)C3=O)cc1S(=O)(=O)N1CCOCC1` (stereo unspecified), which activation is on record?
The activation was -2.41%.

For `CC12CCCCC1=CC(=O)CC2` (stereo unspecified), which activation is on record?
The activation was 0.111%.

With `C[C@@H]1NS(=O)(=O)c2cc(Cl)ccc2O[C@@H]1c1ccccc1` as the compound, how does the activation read?
The activation was -33.6%.

Which activation does the source give for `CCCCN1CC(CO)Oc2cccc(F)c2S1(=O)=O` (stereo unspecified) here?
The activation was 10.7%.

Which activation does the source give for `CCN(CC)CCCC(C)n1c2nc(=O)[nH]c(=O)c-2nc2cc(Cl)ccc21` (stereo unspecified) here?
Its activation is -9.91%.

For `Cc1ccccc1N(C(=O)CNC(=O)c1cccs1)C(C(=O)NC1CCCC1)c1ccncc1` (stereo unspecified), which activation is on record?
The activation was 4.44%.

With `O=C(Cc1ccccc1)NNS(=O)(=O)c1ccc([N+](=O)[O-])cc1` as the compound, how does the activation read?
Its activation is -11.7%.

With `Nc1ccc2c(c1)C(=Cc1cccnc1)c1ccccc1-2` as the compound, how does the activation read?
Its activation is -10.7%.

For `COc1ccc(Cn2cc(CN3CCS(=O)(=O)N(Cc4ccc(-c5cccc(Cl)c5)cc4)C(C)C3=O)nn2)cc1` (stereo unspecified), which activation is on record?
Its activation is -34.7%.

Which activation does the source give for `O=S(=O)(Cc1ccc(Cl)cc1Cl)c1ccc(Cl)cc1` here?
The activation was -15.8%.

For `Cc1nn(-c2ncccn2)c2c1C(=O)CC(C)(C)C2Br` (stereo unspecified), which activation is on record?
The activation was -6.98%.

For `COc1cc(S(=O)(=O)N2CCN(C(=O)C3CC3)CC2)ccc1NC(C)=O`, which activation is on record?
Its activation is 60.7% (active).

For `CC1CCC(NC(=O)CN(C)S(=O)(=O)c2ccc3c(c2)c(=O)n(C)c(=O)n3C)CC1` (stereo unspecified), which activation is on record?
Its activation is 246% (active).

Which activation does the source give for `O=C(Nc1c(Br)cc2c(c1Br)Cc1cc([N+](=O)[O-])ccc1-2)C(Cl)Cl` here?
The activation was -60.9%.

For `COc1cccc(-c2sc3ccc(OC)cc3c2-c2ccc(OCCN3CCCCC3)cc2)c1`, which activation is on record?
Its activation is -2.84%.

Which activation does the source give for `CC/C(=C(/c1ccccc1)c1ccc(OCC[N+](C)(C)C)cc1)c1ccccc1` here?
The activation was 44.1%.

For `Cc1nc2ccc(N)nc2nc1C`, which activation is on record?
Its activation is -22.1%.

Which activation does the source give for `N#CC1=C(N)Oc2cc(N)ccc2C1c1ccccc1` (stereo unspecified) here?
Its activation is 23.9%.

For `S=C(Nc1ccccc1)Nc1ccc2ccccc2c1`, which activation is on record?
Its activation is -9.12%.

Reference: PubChem BioAssay AID504775 (Broad Institute, 2011)
